Values after ≈ are worked out from the molar mass of the structure shown.
Key:
Format in all cases: functional
[1] = system: Klebsiella pneumoniae; assay: Antibacterial activity against Klebsiella pneumoniae after 16 to 18 hrs by […]
[2] = system: Aspergillus fumigatus; assay: Antifungal activity against Aspergillus fumigatus NCIM N0.902 after 3 to 4 days by serial plate dilution method
[3] = system: Bacillus subtilis; assay: Antibacterial activity against Bacillus subtilis after 16 to 18 hrs by […]
[4] = system: Mycobacterium tuberculosis; assay: Antitubercular activity against Mycobacterium tuberculosis H37Rv assessed as growth inhibition after 7 days by resazurin assay
Summary of the method: (§1)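 M. tuberculosis H37Rv ATCC 27294 grown in Middlebrook 7H9 broth with 10% OADC and adjusted to McFarland 2. Culture was diluted 1:4 into fresh medium. Compounds came from 2 mg/mL DMF stocks, screened first at 1, 10 and 100, then at 0.3125–5. DMF-only controls were included. After 7 days at 37 °C, 0.01% resazurin was added; a blue-to-pink change marked growth, and the MIC was read.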

[5] = system: Aspergillus flavus; assay: Antifungal activity against Aspergillus flavus NCIM N0.524 at MIC after 3 to 4 days
Summary of the method: (§2)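 Fungal suspension made by transferring a loopful of culture to 3 mL saline and seeding agar plates, 20 mL agar per dish, dried 1 h at 37 °C. Punched wells loaded with test compound in DMSO at its MIC. DMSO-only control. Triplicate plates held 3-4 days at 37 °C. Inhibition zone diameter measured.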

[6] = system: Talaromyces marneffei; assay: Antifungal activity against Penicillium marneffei after 3 to 4 days by serial plate dilution method
[7] = system: Aspergillus flavus; assay: Antifungal activity against Aspergillus flavus NCIM N0.524 after 3 to 4 days by serial plate dilution method
[8] = system: Trichophyton mentagrophytes; assay: Antifungal activity against Trichophyton mentagrophytes after 3 to 4 days by serial plate dilution method
[9] = system: Pseudomonas aeruginosa; assay: Antibacterial activity against Pseudomonas aeruginosa ATCC 27853 at MIC after 3 to 4 days
Summary of the method: (§3)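 Agar well diffusion on seeded agar plates, 20 mL agar per dish, dried 1 h at 37 °C. Wells punched and loaded with test compound in DMSO at its MIC. DMSO-only control. Plates run in triplicate and kept 3-4 days at 37 °C. Inhibition zone diameter measured.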

[10] = system: Pseudomonas aeruginosa; assay: Antibacterial activity against Pseudomonas aeruginosa ATCC 27853 after 16 to 18 hrs by […]
[11] = system: Klebsiella pneumoniae; assay: Antibacterial activity against Klebsiella pneumoniae at MIC after 3 to 4 days; summary of the method: as §3
[12] = system: Aspergillus fumigatus; assay: Antifungal activity against Aspergillus fumigatus NCIM N0.902 at MIC after 3 to 4 days; summary of the method: as §2
[13] = system: Mycolicibacterium smegmatis; assay: Antitubercular activity against Mycobacterium smegmatis ATCC 19420 after 7 days by resazurin assay; settings: ATCC 19420, 168 h
Summary of the method: (§4)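 Middlebrook 7H9 broth with 10% OADC, culture adjusted to McFarland 2. 50 µL culture added to 150 µL fresh medium. Stocks at 2 mg/mL in DMF, tested first at 1, 10 and 100 µg/mL, then at 0.3125-5 µg/mL. DMF controls. After 7 days at 37 °C, 0.01% resazurin added. Blue-to-pink change read for MIC.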

[14] = system: Candida albicans; assay: Antifungal activity against Candida albicans at MIC after 3 to 4 days; summary of the method: as §2
[15] = system: Trichophyton mentagrophytes; assay: Antifungal activity against Trichophyton mentagrophytes at MIC after 3 to 4 days; summary of the method: as §2
[16] = system: Staphylococcus aureus; assay: Antibacterial activity against Staphylococcus aureus ATCC 25923 at […] after 3 to 4 days; summary of the method: as §3
[17] = system: Mycolicibacterium fortuitum; assay: Antitubercular activity against Mycobacterium fortuitum ATCC 19542 after 7 days by resazurin assay; settings: ATCC 19542, 168 h; summary of the method: as §4
[18] = system: Bacillus subtilis; assay: Antibacterial activity against Bacillus subtilis at MIC after 3 to 4 days; summary of the method: as §3
[19] = system: Talaromyces marneffei; assay: Antifungal activity against Penicillium marneffei at MIC after 3 to 4 days; summary of the method: as §2
[20] = system: Escherichia coli; assay: Antibacterial activity against Escherichia coli ATCC 25922 after 16 to 18 hrs by […]
[21] = system: Mycobacterium tuberculosis; assay: Antitubercular activity against Mycobacterium tuberculosis H37Rv after 7 days by resazurin assay; settings: 168 h; summary of the method: as §1
[22] = system: Candida albicans; assay: Antifungal activity against Candida albicans after 3 to 4 days by serial plate dilution method
[23] = system: Staphylococcus aureus; assay: Antibacterial activity against Staphylococcus aureus ATCC 25923 after 16 to 18 hrs by serial plate dilution method
[24] = system: Escherichia coli; assay: Antibacterial activity against Escherichia coli ATCC 25922 at MIC after 3 to 4 days; summary of the method: as §3

Nc1nc(COC(=O)c2ccc(Cl)cc2)cs1
MIC [1]: 6.25 µg/mL (≈ 23.3 µM)
MIC [2]: 6.25 µg/mL (≈ 23.3 µM)
MIC [3]: 6.25 µg/mL (≈ 23.3 µM)
growth inhibition (GI) [4]: 0%
diameter of the inhibition zone (DIZ) [5]: <10 mm
MIC [6]: 25 µg/mL (≈ 93 µM)
MIC [7]: 25 µg/mL (≈ 93 µM)
MIC [8]: 6.25 µg/mL (≈ 23.3 µM)
diameter of the inhibition zone (DIZ) [9]: 16 mm
MIC [10]: 6.25 µg/mL (≈ 23.3 µM)
diameter of the inhibition zone (DIZ) [11]: 16 mm
diameter of the inhibition zone (DIZ) [12]: 16 mm
MIC [13]: > 100 µg/mL
diameter of the inhibition zone (DIZ) [14]: <10 mm
diameter of the inhibition zone (DIZ) [15]: 16 mm
diameter of the inhibition zone (DIZ) [16]: 16 mm
MIC [17]: > 100 µg/mL
diameter of the inhibition zone (DIZ) [18]: 16 mm
diameter of the inhibition zone (DIZ) [19]: <10 mm
MIC [20]: 6.25 µg/mL (≈ 23.3 µM)
MIC [21]: > 100 µg/mL
MIC [22]: 25 µg/mL (≈ 93 µM)
MIC [23]: 6.25 µg/mL (≈ 23.3 µM)
diameter of the inhibition zone (DIZ) [24]: 16 mm

Nc1nc(COC(=O)c2ccc(Br)cc2)cs1
MIC [1]: 6.25 µg/mL (≈ 20 µM)
MIC [2]: 25 µg/mL (≈ 79.8 µM)
MIC [3]: 25 µg/mL (≈ 79.8 µM)
growth inhibition (GI) [4]: <90%
diameter of the inhibition zone (DIZ) [5]: <10 mm
MIC [6]: 25 µg/mL (≈ 79.8 µM)
MIC [7]: 25 µg/mL (≈ 79.8 µM)
MIC [8]: 12.5 µg/mL (≈ 39.9 µM)
diameter of the inhibition zone (DIZ) [9]: <10 mm
MIC [10]: 25 µg/mL (≈ 79.8 µM)
diameter of the inhibition zone (DIZ) [11]: 16 mm
diameter of the inhibition zone (DIZ) [12]: <10 mm
MIC [13]: 2.5 µg/mL (≈ 7.98 µM)
diameter of the inhibition zone (DIZ) [14]: 16 mm
diameter of the inhibition zone (DIZ) [15]: 11 mm
diameter of the inhibition zone (DIZ) [16]: <10 mm
MIC [17]: > 100 µg/mL
diameter of the inhibition zone (DIZ) [18]: <10 mm
diameter of the inhibition zone (DIZ) [19]: <10 mm
MIC [20]: 25 µg/mL (≈ 79.8 µM)
MIC [21]: 2.5 µg/mL (≈ 7.98 µM)
MIC [22]: 6.25 µg/mL (≈ 20 µM)
MIC [23]: 25 µg/mL (≈ 79.8 µM)
diameter of the inhibition zone (DIZ) [24]: <10 mm

Nc1nc(COC(=O)c2ccccc2[N+](=O)[O-])cs1
MIC [1]: 6.25 µg/mL (≈ 22.4 µM)
MIC [2]: 25 µg/mL (≈ 89.5 µM)
MIC [3]: 12.5 µg/mL (≈ 44.8 µM)
growth inhibition (GI) [4]: 95%
diameter of the inhibition zone (DIZ) [5]: <10 mm
MIC [6]: 12.5 µg/mL (≈ 44.8 µM)
MIC [7]: 25 µg/mL (≈ 89.5 µM)
MIC [8]: 25 µg/mL (≈ 89.5 µM)
diameter of the inhibition zone (DIZ) [9]: <10 mm
MIC [10]: 25 µg/mL (≈ 89.5 µM)
diameter of the inhibition zone (DIZ) [11]: 16 mm
diameter of the inhibition zone (DIZ) [12]: <10 mm
MIC [13]: 10 µg/mL (≈ 35.8 µM)
diameter of the inhibition zone (DIZ) [14]: <10 mm
diameter of the inhibition zone (DIZ) [15]: <10 mm
diameter of the inhibition zone (DIZ) [16]: 11 mm
MIC [17]: 10 µg/mL (≈ 35.8 µM)
diameter of the inhibition zone (DIZ) [18]: 11 mm
diameter of the inhibition zone (DIZ) [19]: 11 mm
MIC [20]: 12.5 µg/mL (≈ 44.8 µM)
MIC [21]: 0.625 µg/mL (≈ 2.24 µM)
MIC [22]: 25 µg/mL (≈ 89.5 µM)
MIC [23]: 12.5 µg/mL (≈ 44.8 µM)
diameter of the inhibition zone (DIZ) [24]: 11 mm

Source: ChEMBL document CHEMBL1944562, “Design, synthesis of some new (2-aminothiazol-4-yl)methylester derivatives as possible antimicrobial and antitubercular agents” (2012)
